The values below come from ChEMBL document CHEMBL1144563 (Bioorg Med Chem, 2007).

Broadly, the Ki is the dissociation constant of the complex between target and ligand, obtained from inhibition or displacement.

The test system of experiment [1] is Mus musculus. The experiment is described as follows: Antagonism of nicotine-induced antinociceptive effect in sc dosed mouse by tail flick assay. It is filed as functional. In a few lines: (§1)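 Mice given saline or analog s.c. at varied times before nicotine; tail-flick tested 5 min after nicotine. Baseline latency 2–4 s, cutoff 10 s. %MPE = (test−control)/(10−control)×100. 8–12 mice per dose, at least 4 doses; AD50 with confidence limits from dose-response, or % effect at top dose.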
A general note: Thermal pain tests record how soon the animal reacts.

The target in experiment [2] is Neuronal acetylcholine receptor subunit alpha-7 (Rattus norvegicus, UniProt Q05941). Briefly: Displacement of [125I]iodoMLA from alpha-7 nAChR in rat cerebral cortex. Type of experiment: tissue-based.
The subject of experiment [3] is Mus musculus. The experiment is described as follows: Antagonism of nicotine-induced seizures in sc dosed ICR mouse. Type of experiment: functional. In a few lines: (§2)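 Mice given saline or analog s.c. 10 min before nicotine. Percentage of animals seizing recorded. Dose-response from at least 4 doses with at least 8 mice per dose; AD50 with confidence limits, or % effect at highest dose.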

In experiment [4] the test system is Mus musculus. The experiment is described as follows: Antagonism of nicotine-induced effect in mouse at 20 mg/kg, sc by hot plate assay. It is filed as functional. Also noted: scale not given: the % may be the effect or the level left. The note with it: route subcutaneous. In a few lines:
(§3)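 Hot plate held at 55.0 C, mice in a 10 cm glass cylinder. Two control latencies taken at least 10 min apart (normal 8–12 s). Latency scored at jump or paw lick. %MPE = (test−control)/(40−control)×100. Analog given s.c. before nicotine; at least 8 mice per dose; % effect at highest dose.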

Experiment [5] is described as follows: Displacement of [3H]epibatidine from nAChRalpha, beta in rat cerebral cortex. Type of experiment: tissue-based. In a few lines:
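Washed male rat cerebral cortex homogenate, 3 mg wet weight, in 50 mM Tris pH 7.4 with NaCl, KCl, CaCl2 and MgCl2. 0.5 nM [3H]epibatidine with 10–12 compound concentrations, 1% DMSO final; 300 μM (–)-nicotine defined nonspecific binding. Incubated 4 h at room temperature, then filtered on PEI-soaked GF/B and counted. Nonlinear fit, at least three experiments.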
For orientation: In a radioligand displacement assay an active substance lowers the binding of a labelled ligand.

Experiment [6] concerns Mus musculus. The experiment is described as follows: Antagonism of nicotine-induced seizures in ICR mouse at 50 mg/kg, sc. Type of experiment: functional. The following applies: route subcutaneous. Also noted: scale not given: the % may be the effect or the level left. In a few lines: as §2
The test system of experiment [7] is Mus musculus. Briefly: Antagonism of nicotine-induced effect in mouse at 30 mg/kg, sc by hot plate assay. Type of experiment: functional. Also noted: scale not given: the % may be the effect or the level left. The following applies: route subcutaneous. In a few lines:
as §3

In experiment [8] the test system is Mus musculus. Briefly: Antagonism of nicotine-induced antinociceptive effect in mouse at 30 mg/kg, sc by tail flick assay. It is filed as functional. Also noted: scale not given: the % may be the effect or the level left. The note with it: route subcutaneous. In a few lines: as §1

Sequence of Neuronal acetylcholine receptor subunit alpha-7 (Q05941 whole entry): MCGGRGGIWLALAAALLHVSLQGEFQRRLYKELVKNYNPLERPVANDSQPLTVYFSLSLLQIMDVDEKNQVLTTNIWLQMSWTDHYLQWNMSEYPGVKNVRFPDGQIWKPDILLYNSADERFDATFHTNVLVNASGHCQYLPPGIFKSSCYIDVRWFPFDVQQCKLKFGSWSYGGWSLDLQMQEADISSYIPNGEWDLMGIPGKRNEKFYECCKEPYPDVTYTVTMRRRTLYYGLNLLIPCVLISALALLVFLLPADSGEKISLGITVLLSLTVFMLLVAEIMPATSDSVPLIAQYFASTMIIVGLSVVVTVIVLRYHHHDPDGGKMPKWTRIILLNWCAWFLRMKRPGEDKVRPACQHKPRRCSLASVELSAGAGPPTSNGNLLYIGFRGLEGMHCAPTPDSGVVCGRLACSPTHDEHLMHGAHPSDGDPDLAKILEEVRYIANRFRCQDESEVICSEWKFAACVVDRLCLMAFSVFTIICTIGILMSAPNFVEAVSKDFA

`CCN1C[C@]2(COC(=O)c3ccccc3N3C(=O)CC(C)(C)C3=O)CC[C@H](OC)C34C2[C@H](OC)[C@](O)(C13)[C@@]1(O)C[C@H](OC)[C@H]2C[C@@H]4[C@@H]1[C@H]2OC`: the figures for the AD50 in the experiment on Mus musculus [1] and in the experiment on Mus musculus [3] were 1.8 mg/kg and 10 mg/kg, respectively. Besides, the Ki in experiment [2] was 1.78 nM; in experiment [5], 602 nM. In the experiment with Mus musculus [4], this molecule displayed an Activity of 13%.
As for `CCN1C[C@]2(COC(=O)c3ccccc3N3C(=O)C(C)[C@H](C)C3=O)CC[C@H](OC)C34C2[C@H](OC)[C@](O)(C13)[C@@]1(O)C[C@H](OC)[C@H]2C[C@@H]4[C@@H]1[C@H]2OC` (stereo partly drawn), in the experiment with Mus musculus [1], the AD50 came out at 7 mg/kg. The results for the Ki in experiment [2] and in experiment [5] were 2.46 nM and 321 nM, respectively. Moreover, the Activity turned out to be 0% in the experiment with Mus musculus [6] and 25% in the experiment on Mus musculus [4].
With `CCN1C[C@]2(COC(=O)c3ccccc3N3C(=O)C[C@H](C)C3=O)CC[C@H](OC)[C@@]34[C@@H]5C[C@H]6[C@H](OC)[C@@H]5[C@](O)(C[C@@H]6OC)[C@](O)([C@@H](OC)[C@H]23)[C@@H]14` [METHYLLYCACONITINE], the AD50 was determined as 12 mg/kg in the experiment on Mus musculus [1] and 2 mg/kg with Mus musculus [3]. In addition, in the experiment with Mus musculus [4], the Activity is on record as 15%. In experiment [5], the Ki came out at 739 nM.
As for `CCN1C[C@]2(COC(=O)c3ccccc3N3C(=O)C[C@@H](C)C3=O)CC[C@H](OC)[C@@]34[C@@H]5C[C@H]6[C@H](OC)[C@@H]5[C@](O)(C[C@@H]6OC)[C@](O)([C@@H](OC)[C@H]23)[C@@H]14`, the values for the Activity in the experiment with Mus musculus [7], in the experiment with Mus musculus [8] and in the experiment with Mus musculus [6] were 0%, 10% and 40%, respectively. This molecule displayed a Ki in experiment [5] of 352 nM.
